Laboratory results: the RNAGym collection of RNA variant scans (doi:10.1126/science.aae0568)
Variants at the floor of the assay were thinned out.

B1: tRNA (parent)
chain: GUUCCGUUGGCGUAAUGGUAACGCGUCUCCCUCCUAAGGAGAAGACUGCGGGUUCGAGUCCCGUACGGAACG

Variants of: B1
Experiment: yeast fitness relative to wild type (ratio to wild type); higher = fitter; tRNA-Arg(CCU), competitive growth, 37 C, YPD
Method in brief: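 A pool of Saccharomyces cerevisiae strains, each with a tRNA-Arg(CCU) gene variant at the native genomic locus, was competed in YPD at 37°C for 24 hours across six parallel replicates. The variants had been chemically synthesised at a 3% per-site mutation rate over 69 sites, and gene amplicons before and after competition were read by 100-nucleotide paired-end sequencing. Darwinian fitness relative to wild type rested on changes in genotype frequencies. Genotypes required ≥ 100 starting reads, and estimates < 0.5 were set to 0.5.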
Work on GUCCCGUUGGCGUAAUGGUACUGCGUCUCCUUUCUAAGGAGAAGACUGCGGGUUCGAGUCCCGUACGGAACG [U3C A21C C22U C31U C33U] yielded a yeast fitness of at most 0.5.
With GUACCGUUGGCGCAAUGGUAACGCGUCUACCUCCUAAGGAGAGGACUGCGGGUUCGAGUCCCGUACCGAACG [U3A U13C C29A A43G G67C] the yeast fitness was 0.595.
With GUCCCGUUGGCGUGAUGGUAACGCGUCUCUCUCCUAAGGAGAAGCGUGCGGGUUCGAGUCCCGUACGGCACG [U3C A14G C30U A45C C46G A69C] the yeast fitness was at most 0.5.
For GUACCGUUGGCGUAAUGGAAACGCGUCUCCCUCCUAAGGAGAAGAAUGCGGGUUCAAGUCCCGUACGGAACG [U3A U19A C46A G56A], the yeast fitness was 0.564.
For GUACCGUUGGCGUAAUGGUAACGCGACUCCCUCUUAAGGAGAAGACGGCGGGUUCGAGUCCCGAACGGAACG [U3A U26A C34U U47G U64A], the yeast fitness was at most 0.5.
GUACCGUUGGCGUAAUGGUAACGCGGCUCCCUCCUAAGGAGAAGACUGCGGGUUCGAGUCCCGUAUGGAACG [U3A U26G C66U] gave a yeast fitness of at most 0.5.
Work on GUACCGUUGGCGUAAUGGUAACGCGCCUCCCUCCUAAGGAGAAGACUGCGGGCUCGAGUCCCGUACGGAACG [U3A U26C U53C] yielded a yeast fitness of at most 0.5.
Variant GUACCGUUGGCGUAACGGUAACGCGUCUCCCUGCUAAGGAGAAGACUGCGGGUUCGAGUCCCGUAGGGAACG [U3A U16C C33G C66G] has a yeast fitness of 0.664.
For GUACCGUUGGCGUAAUGGAAACGCGUCUCCCUACUAAGGAGAAGACUGUGGAUUCGAGUCCCGUACGGAACG [U3A U19A C33A C49U G52A], the yeast fitness was at most 0.5.
Work on GUCCCGUUGGCGUACUGGUAACGCGUCUCCCUCCUCAGGAGAAGACAGCGGGUUCGAGUCCGGUACGGAACG [U3C A15C A36C U47A C62G] yielded a yeast fitness of at most 0.5.
For GUACCGCUGGCGUAUUGGUAACCCGUUUCCCUCCUAAGGAGAAGACUGCGGAUUCGAGUCCCGUACGGAACG [U3A U7C A15U G23C C27U G52A], the yeast fitness was at most 0.5.
In the case of GUACCGUUGGCGUAAUGGUAACGCGCCUCCCUCCUAAGGAGAAGACUGCGGGUUCGAGCCCCGUACGGAACG [U3A U26C U59C], the yeast fitness is reported as at most 0.5.
GUCCCGUUGGCGUUAUGGUCACGGGUCUCCCUCCUAAGGAGAAGACUGCGGGUUUGAGUCCCGUACGGCACG [U3C A14U A20C C24G C55U A69C] showed a yeast fitness of at most 0.5.
Work on GUACCGUUGGCGCAAUGGUAACGCGUCUCCCUCCUAAGGAGAAGACUGCGGGUUCGAGUCCCGUACGAAACG [U3A U13C G68A] yielded a yeast fitness of 0.528.
Variant GUCCCGUUGGCGUAAUGGUAACGCGUCUCCCUCCUAAGGAGAAGACUGCGGGUUCGAGUCCCGUACGGAACG [U3C] has a yeast fitness of 0.996.
GUACCGUUGGCGUAAUGGUAACGCGCCUCCCUCCUAAGGAGACGACUGCGGGUUCGAGUCCCGUACGGAUCG [U3A U26C A43C A70U] gave a yeast fitness of at most 0.5.
GUACCGUAGGCGUAAUGGUAACGCGUCUCCCUCCUAAGGAGAUGACUGCGGGUUUGAGUCCCGUACGGAACG [U3A U8A A43U C55U] gave a yeast fitness of at most 0.5.
With GUACCGCUGGUGCAAUGGUAACGCGUCUCCAUCCUAAGGAGAAGACUGCGGGUUCGAGUCCCGUACGGAACG [U3A U7C C11U U13C C31A] the yeast fitness was at most 0.5.
For GUCCCGUUGGCGUAUGGGAAACGCGUCUCCCUCCUAAGGAGACGACUGCGGGUUCGUGUCCCGUACGGAACG [U3C A15U U16G U19A A43C A57U], the yeast fitness was at most 0.5.
Work on GUCCCGUUGGCGUAAUGGUUACGCGUCUCCCUCCUAAGGAGAAGACUGCGGGUUCGAGUCCCGUACGUGACG [U3C A20U G68U A69G] yielded a yeast fitness of 0.99.
In the case of GUCCCGUUGGCGUAAUGGUCACGCGUCUCCCUCCUAAGGAGAAGAUUGCGGGUUCGAGUCCCGUACGGAACG [U3C A20C C46U], the yeast fitness is reported as 1.06.
With GUACCGUUGGCGUAAUGGUAACGCGUCUCCCGCCUAAGGAGAAGACUGCGGGUUCGAGUCCCCUAUGGAACG [U3A U32G G63C C66U] the yeast fitness was at most 0.5.
With GUACCGUUGGCGUAAUGGUAACGCGACUCCCUCCUAAGGAGAAGACUGCGGGUUCGACUCCCAUACGGAACG [U3A U26A G58C G63A] the yeast fitness was at most 0.5.
Work on GUCCCGUUGGCGUACUGGUAACGCGUCUCCCUCCUUAGGAGAAGACUGCGGGUUCGAGUCCCGUACGGAACG [U3C A15C A36U] yielded a yeast fitness of at most 0.5.
Work on GUACCGUUGGCGUAAUGGGAACGCAUCUCCCUCCUAAGGAGAAGACUGCGGGUUCGAGUCCCGUACAGAACG [U3A U19G G25A G67A] yielded a yeast fitness of 0.56.
With GUCCCGUUGGCGUACUGGUAACGCGUCUCCCUCCUAAAGAGAAGACUGCGGGUACGUGUCCCGUACGGAACG [U3C A15C G38A U54A A57U] the yeast fitness was at most 0.5.
With GUACCGUUGGCGUAAUGGUAACGCGUCUCCCUCCAAAGGAGCAGACUGCGGGUUCGAGUCCCGUACGGAACG [U3A U35A A42C] the yeast fitness was 0.629.
In the case of GUCCCGUUGGCGUAAUGGUUACGCGUCUCCCUCCUAAGGAGAAGACUGCGGGUUCGAGUCCCGUACGGCACG [U3C A20U A69C], the yeast fitness is reported as 0.749.
Variant GUACCGUUGGCGGAAUGGUAACGCGUCUCCCUCCUAAGGAGAAGACCGCGGGUUCGAGUCCCGUACGGACCG [U3A U13G U47C A70C] has a yeast fitness of at most 0.5.
In the case of GUCCCGUUGGCGUACUCGUAACGAGUCUCCUUCCCAAGGAGAAGACUGCGGGUUCGAGUCCCGUACGAAACG [U3C A15C G17C C24A C31U U35C G68A], the yeast fitness is reported as at most 0.5.
Variant GUCCCGUUGGCGUAAUGGUAGCGCGUCUCCCUCGUAAGGAGAAGACUGCGGGUUCGAGUCCCGUACGGCACG [U3C A21G C34G A69C] has a yeast fitness of at most 0.5.
For GUACCGUUGGCGUAAUGGUAACGCGUCUCCCUCCUAAGGAGAAGACUGCGGGUACCAGUCCCGUACGGAACG [U3A U54A G56C], the yeast fitness was 0.767.
GUCCCGUUGGCGUUAUGGUAACGCGUCUCCCUCCUAAGGAGAAGACUGCGGGUUCGAGUCCCGUACGGAACG [U3C A14U] gave a yeast fitness of 0.639.
In the case of GUCCCGUUGGCGUGAUGGUAACGCGUCUCCCUCCUAAGGAGAAGACUGCGGGUUCGAGUCCCGUACGGAACG [U3C A14G], the yeast fitness is reported as 0.917.
GUCCCGUUGGCGUCAUGGUAACGCGUCUCCCUCCUAAGGAGAAGCCUGCGGGUUCGAGUCCCGUCCGGAACG [U3C A14C A45C A65C] gave a yeast fitness of at most 0.5.
GUCCCGUUGGCGUAUUGGUAACGCGUCUCUCUCCUAAGGAGAAGACUGCGGGUUCGAGUCCCGUACGGAACG [U3C A15U C30U] gave a yeast fitness of 0.57.
GUACCGUUGGCGUAAUGGUAACGCGUCUCCCUCCAAAGGAGAAGACUGCGGGUUCGAGUCCCGUACGGAACG [U3A U35A] showed a yeast fitness of 0.658.
